From ChEMBL document CHEMBL5500387, “Design, synthesis of combretastatin A-4 piperazine derivatives as potential antitumor agents by inhibiting tubulin polymerization and inducing autophagy in HCT116 cells” (Eur J Med Chem, 2024)

Assays:
A549 [1] = assay: Induction of apoptosis in human A549 cells assessed as late apoptotic cells at 0.2 uM measured after 24 hrs by Annexin V-APC/PI staining based flow cytometry analysis (reference value: 0.86%); assay type: functional
HCT-116 [2] = assay: Induction of cell cycle arrest in human HCT-116 cells assessed as accumulation of cells at G0/G1 phase at 0.2 uM measured after 24 hrs by PI/RNase staining based flow cytometry analysis (reference value: 32.88%); assay type: functional
HCT-116 [3] = assay: Induction of cell cycle arrest in human HCT-116 cells assessed as accumulation of cells at G0/G1 phase at 0.3 uM measured after 24 hrs by PI/RNase staining based flow cytometry analysis (reference value: 32.88%); assay type: functional
HCT-116 [4] = assay: Induction of autophagy in human HCT-116 cells assessed as increase in LC3-II protein expression measured after 24 hrs by Western blot analysis; assay type: functional, cell-based; conditions: dose 0.1-0.3 µM
Outline: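 HCT116 cells exposed for 24 h to 0.1, 0.2 or 0.3 μM. Lysed on ice and protein measured by BCA. […] Milk-blocked, probed with anti-LC3A/B or anti-phospho-SQSTM1/p62 (1:1000) plus β-actin, then HRP anti-rabbit and chemiluminescence. Bands normalised to control set to 1. Three independent experiments.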

HCT-116 [5] = assay: Induction of cell cycle arrest at G2/M phase in human HCT-116 cells assessed as reduction in Cyclin B1 protein expression measured after 48 hrs by Western blot analysis; assay type: functional, cell-based; conditions: dose 0.1-0.3 µM
Outline: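 HCT116 cells given 0.1, 0.2 or 0.3 μM for 48 h, with 0.1% DMSO control. Lysates run on SDS-PAGE and blotted to PVDF. Probed with anti-Cdc2 and anti-Cyclin B1 (1:1000), β-actin as loading control, HRP secondary, and chemiluminescence. Band quantities expressed relative to control set to 1. Three independent experiments.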

[6] = Toxicity in female BALB/c nude mouse xenografted with human HCT-116 cells assessed as adverse effects at 20 to 40 mg/kg, ip administered every 2 days for 20 days; assay type: organism-based; conditions: in vivo, 480 h, dose 20-40 mg/kg, time 20 day
Outline: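 Female BALB/c nude mice, 5 weeks old, bearing subcutaneous HCT116 xenografts (started at 100 mm³), randomised into groups of ten. Saline-injected ip controls. Body weight monitored throughout the 20-day intraperitoneal treatment.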

HCT-116 [7] = assay: Induction of cell cycle arrest in human HCT-116 cells assessed as accumulation of cells at S phase at 0.3 uM measured after 24 hrs by PI/RNase staining based flow cytometry analysis (reference value: 38.29%); assay type: functional
HCT-116 [8] = assay: Induction of cell cycle arrest in human HCT-116 cells assessed as accumulation of cells at S phase at 0.2 uM measured after 24 hrs by PI/RNase staining based flow cytometry analysis (reference value: 38.29%); assay type: functional
[9] = Octanol-water partition coefficient, log P of the compound at pH 7.4 at 4 mg measured after 24 hrs by liquid chromatography; assay type: physicochemical
Outline: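 4 mg of compound was dissolved in 1 mL water-saturated n-octanol and held 24 h at room temperature, then centrifuged. The supernatant was mixed with an equal volume of octanol-saturated water, stood 24 h, centrifuged and the phases separated. Phase concentrations were measured by LC standard curves. log P = log(C_octanol/C_water). At least three independent runs.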

AGS = assay: Cytotoxicity against human AGS cells assessed as inhibition of cell proliferation measured after 72 hrs by CCK-8 assay; assay type: functional, cell-based
Outline: (§1)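 Cells seeded at 2×10^3 per well and grown overnight in 10% FBS medium: HCT116 in McCoy's 5A, A549 and AGS in F-12K, SK-MES-1 in DMEM. Compounds added at varied concentrations with 0.1% DMSO control, 72 h at 37 °C. 10% CCK-8 for 2 h, then A450 read. Survival = (As−Ab)/(Ac−Ab)×100%. IC50 from curve fitting.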

A549 [10] = assay: Induction of apoptosis in human A549 cells assessed as live cells at 0.1 uM measured after 24 hrs by Annexin V-APC/PI staining based flow cytometry analysis (reference value: 96.91%); assay type: functional
A549 [11] = assay: Cytotoxicity against human A549 cells assessed as inhibition of cell proliferation measured after 72 hrs by CCK-8 assay; assay type: functional, cell-based; conditions: A549, 72 h; outline: as §1
A549 [12] = assay: Induction of cell cycle arrest in human A549 cells assessed as accumulation of cells at G0/G1 phase at 0.1 uM measured after 24 hrs by PI/RNase staining based analysis (reference value: 41.91%); assay type: functional
HCT-116 [13] = assay: Induction of autophagy in human HCT-116 cells transfected with mRFP-GFP-LC3 adenovirus assessed as increase in LC3 labeling by measuring increase in number of yellow dots measured after 24 hrs by immunofluorescence staining based confocal microscopic analysis; assay type: functional, cell-based; conditions: dose 0.1-0.3 µM
Outline: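 HCT116 cells on glass slides were infected with mRFP-GFP-LC3 adenovirus at 50% confluence and incubated 24 h. They were then treated 24 h with 0.1–0.3 μM or 0.1% DMSO. Fixed in 4% paraformaldehyde, mounted with DAPI, and yellow LC3 puncta imaged by confocal microscopy.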

A549 [14] = assay: Induction of apoptosis in human A549 cells assessed as dead cells at 0.3 uM measured after 24 hrs by Annexin V-APC/PI staining based flow cytometry analysis (reference value: 0.50%); assay type: functional
A549 [15] = assay: Induction of apoptosis in human A549 cells assessed as dead cells at 0.1 uM measured after 24 hrs by Annexin V-APC/PI staining based flow cytometry analysis (reference value: 0.50%); assay type: functional
A549 [16] = assay: Induction of cell cycle arrest in human A549 cells assessed as accumulation of cells at G2/M phase at 0.3 uM measured after 24 hrs by PI/RNase staining based analysis (reference value: 10.22%); assay type: functional
A549 [17] = assay: Induction of cell cycle arrest in human A549 cells assessed as accumulation of cells at G0/G1 phase at 0.2 uM measured after 24 hrs by PI/RNase staining based analysis (reference value: 41.91%); assay type: functional
HCT-116 [18] = assay: Inhibition of cell invasion in human HCT-116 cells measured after 48 hrs by crystal violet staining based fluorescent inverted microscopic analysis; assay type: functional; conditions: dose 0.1-0.3 µM
Outline: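 Transwell inserts were coated with Matrigel (1:3 in serum-free medium). HCT116 cells (1×10^4) in serum-free medium went in the upper chamber, with complete medium as stimulus. Treated with 0.1, 0.2 or 0.3 μM or 0.1% DMSO for 48 h at 37 °C. Fixed in 4% paraformaldehyde, stained with 0.1% crystal violet, and imaged. Counts analysed by ImageJ. At least three replicates.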

HCT-116 [19] = assay: Induction of cell cycle arrest in human HCT-116 cells assessed as accumulation of cells at S phase at 0.1 uM measured after 24 hrs by PI/RNase staining based flow cytometry analysis (reference value: 38.29%); assay type: functional
A549 [20] = assay: Induction of apoptosis in human A549 cells assessed as late apoptotic cells at 0.3 uM measured after 24 hrs by Annexin V-APC/PI staining based flow cytometry analysis (reference value: 0.86%); assay type: functional
A549 [21] = assay: Induction of apoptosis in human A549 cells assessed as dead cells at 0.2 uM measured after 24 hrs by Annexin V-APC/PI staining based flow cytometry analysis (reference value: 0.50%); assay type: functional
A549 [22] = assay: Induction of apoptosis in human A549 cells assessed as live cells at 0.3 uM measured after 24 hrs by Annexin V-APC/PI staining based flow cytometry analysis (reference value: 96.91%); assay type: functional

## COc1ccc(/C=C(/C(=O)N2CCN(c3ccc(C)cc3)CC2)c2cc(OC)c(OC)c(OC)c2)cc1O
A549 [1]
  Activity: 4.72%
HCT-116 [2]
  Activity: 34.17%
HCT-116 [3]
  Activity: 5.43%
HCT-116 [4]
  Activity: Dose-Dependent Effect
HCT-116 [5]
  Activity: Dose-Dependent Effect
[6]
  Activity: Non-Toxic
HCT-116 [7]
  Activity: 6.31%
HCT-116 [8]
  Activity: 21.17%
[9]
  logD at 24 h: -0.013
AGS
  IC50: 574 nM
A549 [10]
  Activity: 86.04%
A549 [11]
  IC50: 253 nM
A549 [12]
  Activity: 69.3%
HCT-116 [13]
  Activity: Dose-Dependent Effect
A549 [14]
  Activity: 1.25%
A549 [15]
  Activity: 0.83%
A549 [16]
  Activity: 5.65%
A549 [17]
  Activity: 77.73%
HCT-116 [18]
  inhibition: Dose-Dependent Effect
HCT-116 [19]
  Activity: 31.95%
A549 [20]
  Activity: 8.87%
A549 [21]
  Activity: 1.05%
A549 [22]
  Activity: 68.79%
